Experimental data reported in ChEMBL document CHEMBL1152769, “Exploiting the pyrazolo[3,4-d]pyrimidin-4-one ring system as a useful template to obtain potent adenosine deaminase inhibitors” (J Med Chem, 2009).
pKi: −log10 of the molar value. Active and inactive are the calls of the source. The rule behind the calls is not given here.

Columns and labels:
Bos taurus = organism: Bos taurus; assay: Inhibition of bovine spleen adenosine deaminase type 9 at <= 10 uM by spectrophotometry
Procedure, shortened: (§1)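 Bovine spleen ADA type IX (0.3 nM) with 50 µM adenosine in 50 mM potassium phosphate, pH 7.2, at 30 °C. Deamination read as the A262 change over 2 min, against a substrate-free blank. DMSO ≤4% final. Screened at 10^-5 M; actives retested at 10-5 to 10-11 M in triplicate. IC50 taken by linear regression of log concentration-response, then converted to Ki by Cheng-Prusoff.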

[1] = Inhibition of bovine spleen adenosine deaminase type 9 by spectrophotometry; parameters: species or system Bos taurus; procedure, shortened: as §1
Rattus norvegicus [2] = assay: Antiinflammatory activity in DNBS-induced Sprague-Dawley rat colitis model assessed as reduction in DNBS-induced macroscopic damage in colon at 0.25 umol/kg, ip for 7 days administered 1 day before colitis induction; type: functional, organism-based
Procedure, shortened: (§2)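 DNBS colitis was induced in male Sprague-Dawley rats (250-300 g): 15 mg in 0.25 mL 50% ethanol given intrarectally. Dosing was ip for 7 days, beginning 1 day before DNBS; n=6 per group; vehicle controls. Six days after DNBS, the whole colon was scored for macroscopic damage by two observers blinded to treatment.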

Rattus norvegicus [3] = assay: Antiinflammatory activity in DNBS-induced Sprague-Dawley rat colitis model assessed as reduction in DNBS-induced increase in colonic tissue malondialdehyde level at 0.25 umol/kg, ip for 7 days administered 1 day before colitis induction; type: functional, organism-based
Procedure, shortened: (§3)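 Rats (male Sprague-Dawley) received intrarectal DNBS (15 mg in 50% ethanol), with ip dosing for 7 days from 1 day before; n=6 per group. Colon was taken at day 6, homogenized in cold 20 mmol/L Tris-HCl, pH 7.4, and spun 1500g for 10 min at 4 °C. MDA was measured by colorimetric kit and expressed as µmol per mg tissue.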

Rattus norvegicus [4] = assay: Antiinflammatory activity in DNBS-induced Sprague-Dawley rat colitis model assessed as reduction in DNBS-induced increase in colonic tissue malondialdehyde level at 5 to 45 umol/kg, ip for 7 days administered 1 day before colitis induction; type: functional, organism-based; procedure, shortened: as §3
Rattus norvegicus [5] = assay: Antiinflammatory activity in DNBS-induced Sprague-Dawley rat colitis model assessed as reduction in DNBS-induced increase in spleen weight at 0.25 umol/kg, ip for 7 days administered 1 day before colitis induction; type: functional, organism-based
Procedure, shortened: (§4)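 Colitis was induced in male Sprague-Dawley rats (250-300 g) by intrarectal DNBS, 15 mg in 0.25 mL 50% ethanol, under isoflurane. Drug was given ip daily for 7 days from 1 day before induction; six rats per group; vehicle controls. Spleen was weighed at assessment 6 days after DNBS and expressed as % increase, as an index of systemic inflammation.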

Rattus norvegicus [6] = assay: Antiinflammatory activity in DNBS-induced Sprague-Dawley rat colitis model assessed as reduction in DNBS-induced increase in colonic tissue TNFalpha level at 0.25 umol/kg, ip for 7 days administered 1 day before colitis induction; type: functional, organism-based
Procedure, shortened: (§5)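 In male Sprague-Dawley rats with intrarectal DNBS colitis (15 mg in 50% ethanol), dosing was ip for 7 days from 1 day before induction; six per group. Colon samples from day 6 were stored at -80 °C, homogenized at 4 °C in PBS, pH 7.2 (0.3 mL/100 mg), and centrifuged at 13400g for 20 min. TNF-α was measured by ELISA and expressed as pg/mg tissue.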

Rattus norvegicus [7] = assay: Antiinflammatory activity in ip dosed Sprague-Dawley rat colitis model assessed as reduction in DNBS-induced increase in colonic tissue malondialdehyde level administered for 7 days 1 day before colitis induction; type: functional, organism-based; procedure, shortened: as §3
Rattus norvegicus [8] = assay: Antiinflammatory activity in DNBS-induced Sprague-Dawley rat colitis model assessed as DNBS-induced macroscopic damage in colon at 5 umol/kg, ip for 7 days administered 1 day before colitis induction; type: functional; procedure, shortened: as §2
Rattus norvegicus [9] = assay: Antiinflammatory activity in DNBS-induced Sprague-Dawley rat colitis model assessed as DNBS-induced increase in spleen weight at 15 umol/kg, ip for 7 days administered 1 day before colitis induction; type: functional; procedure, shortened: as §4
Rattus norvegicus [10] = assay: Toxicity in Sprague-Dawley rat assessed as mortality at 5 to 45 umol/kg, ip for 7days; type: organism-based; conditions: in vivo, 168 h
Rattus norvegicus [11] = assay: Antiinflammatory activity in ip dosed Sprague-Dawley rat colitis model assessed as reduction in DNBS-induced increase in spleen weight administered for 7 days 1 day before colitis induction; type: functional, organism-based; procedure, shortened: as §4
Rattus norvegicus [12] = assay: Antiinflammatory activity in ip dosed Sprague-Dawley rat colitis model assessed as reduction in DNBS-induced decrease in body weight administered for 7 days 1 day before colitis induction; type: functional, organism-based
Procedure, shortened: (§6)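 Male Sprague-Dawley rats (250-300 g) under brief isoflurane received 15 mg DNBS in 0.25 mL 50% ethanol intrarectally, 8 cm proximal to anus. Drug was given ip for 7 days starting 1 day before DNBS; controls received vehicle; n=6 per group. Body weight was recorded daily from the start of dosing, and the change was taken at day 6 after DNBS.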

Rattus norvegicus [13] = assay: Toxicity in Sprague-Dawley rat assessed as variation in food intake at 5 to 45 umol/kg, ip for 7days; type: organism-based; conditions: in vivo, 168 h
Rattus norvegicus [14] = assay: Antiinflammatory activity in DNBS-induced Sprague-Dawley rat colitis model assessed as body weight loss at 15 umol/kg, ip for 7 days administered 1 day before colitis induction; type: functional; procedure, shortened: as §6
Rattus norvegicus [15] = assay: Antiinflammatory activity in DNBS-induced Sprague-Dawley rat colitis model assessed as DNBS-induced increase in colonic tissue TNFalpha level at 45 umol/kg, ip for 7 days administered 1 day before colitis induction; type: functional; procedure, shortened: as §5
Rattus norvegicus [16] = assay: Antiinflammatory activity in DNBS-induced Sprague-Dawley rat colitis model assessed as body weight gain at 45 umol/kg, ip for 7 days administered 1 day before colitis induction; type: functional; procedure, shortened: as §6
Rattus norvegicus [17] = assay: Antiinflammatory activity in ip dosed Sprague-Dawley rat colitis model assessed as reduction in DNBS-induced macroscopic damage in colon administered for 7 days 1 day before colitis induction; type: functional, organism-based; procedure, shortened: as §2
Rattus norvegicus [18] = assay: Antiinflammatory activity in ip dosed Sprague-Dawley rat colitis model assessed as reduction in DNBS-induced increase in colonic tissue TNFalpha level administered for 7 days 1 day before colitis induction; type: functional, organism-based; procedure, shortened: as §5
Rattus norvegicus [19] = assay: Antiinflammatory activity in DNBS-induced Sprague-Dawley rat colitis model assessed as body weight loss at 5 umol/kg, ip for 7 days administered 1 day before colitis induction; type: functional; procedure, shortened: as §6
Rattus norvegicus [20] = assay: Toxicity in Sprague-Dawley rat assessed as variation in body weight at 5 to 45 umol/kg, ip for 7days; type: organism-based; conditions: in vivo, 168 h
Rattus norvegicus [21] = assay: Antiinflammatory activity in DNBS-induced Sprague-Dawley rat colitis model assessed as DNBS-induced increase in spleen weight at 45 umol/kg, ip for 7 days administered 1 day before colitis induction; type: functional; procedure, shortened: as §4
Rattus norvegicus [22] = assay: Antiinflammatory activity in DNBS-induced Sprague-Dawley rat colitis model assessed as DNBS-induced increase in spleen weight at 5 umol/kg, ip for 7 days administered 1 day before colitis induction; type: functional; procedure, shortened: as §4
Rattus norvegicus [23] = assay: Antiinflammatory activity in DNBS-induced Sprague-Dawley rat colitis model assessed as DNBS-induced macroscopic damage in colon at 45 umol/kg, ip for 7 days administered 1 day before colitis induction; type: functional; procedure, shortened: as §2
Rattus norvegicus [24] = assay: Antiinflammatory activity in DNBS-induced Sprague-Dawley rat colitis model assessed as DNBS-induced macroscopic damage in colon at 15 umol/kg, ip for 7 days administered 1 day before colitis induction; type: functional; procedure, shortened: as §2
Rattus norvegicus [25] = assay: Toxicity in Sprague-Dawley rat assessed as behavioral changes at 5 to 45 umol/kg, ip for 7days; type: organism-based; conditions: in vivo, 168 h

Structure (SMILES): CCCCCCCCCn1cc2c(=O)[nH]cnc2n1
- Activity (Bos taurus): inactive

Structure (SMILES): O=C(Nc1ccc(Cc2ccccc2)cc1)Nc1ccc(Cn2cc3c(=O)[nH]cnc3n2)cc1
- pKi [1]: 6.73

Structure (SMILES): O=C(Nc1ccc(F)cc1)Nc1ccc(Cn2cc3c(=O)[nH]cnc3n2)cc1
- pKi [1]: 8.94

Structure (SMILES): O=C(Cc1ccccc1)Nc1ccc(Cn2cc3c(=O)[nH]cnc3n2)cc1
- pKi [1]: 7.32

Structure (SMILES): O=C(Nc1ccccc1)Nc1ccc(Cn2cc3c(=O)[nH]cnc3n2)cc1
- pKi [1]: 8.62

Structure (SMILES): C[C@@H]1C[C@H]2[C@@H]3CCC4=CC(=O)C=C[C@]4(C)[C@@]3(F)[C@@H](O)C[C@]2(C)[C@@]1(O)C(=O)CO
- Activity (Rattus norvegicus [2]): Active
- Activity (Rattus norvegicus [3]): Active
- Activity (Rattus norvegicus [4]): Active
- Activity (Rattus norvegicus [5]): Active
- Activity (Rattus norvegicus [6]): Active

Structure (SMILES): CN(C)c1ccc(NC(=O)Nc2ccc(Cn3cc4c(=O)[nH]cnc4n3)cc2)cc1
- pKi [1]: 8.70

Structure (SMILES): O=C(Nc1ccc(Cn2cc3c(=O)[nH]cnc3n2)cc1)c1ccc(F)cc1
- pKi [1]: 9.02

Structure (SMILES): CCCCCCCCCCCn1cc2c(=O)[nH]cnc2n1
- Activity (Bos taurus): inactive

Structure (SMILES): COc1ccc(C(=O)Nc2ccc(Cn3cc4c(=O)[nH]cnc4n3)cc2)cc1
- pKi [1]: 7.81

Structure (SMILES): O=C(NCc1ccccc1)Nc1ccc(Cn2cc3c(=O)[nH]cnc3n2)cc1
- pKi [1]: 7.07

Structure (SMILES): COc1ccc(NC(=O)Nc2ccc(Cn3cc4c(=O)[nH]cnc4n3)cc2)cc1
- pKi [1]: 7.55

Structure (SMILES): O=C(Nc1ccc(Cn2cc3c(=O)[nH]cnc3n2)cc1)c1ccc(C(F)(F)F)cc1
- pKi [1]: 9.29

Structure (SMILES): CCCCCCCCCCn1cc2c(=O)[nH]cnc2n1
- Activity (Bos taurus): inactive

Structure (SMILES): O=C(Nc1ccc(Cn2cc3c(=O)[nH]cnc3n2)cc1)c1ccccc1
- pKi [1]: 7.90

Structure (SMILES): O=C(Nc1ccc(Cn2cc3c(=O)[nH]cnc3n2)cc1)Nc1ccc(OCc2ccccc2)cc1
- pKi [1]: 6.97

Structure (SMILES): O=C(Nc1ccc(Cn2cc3c(=O)[nH]cnc3n2)cc1)Nc1ccc(C(F)(F)F)cc1
- Activity (Rattus norvegicus [7]): Dose-dependent effect
- Activity (Rattus norvegicus [8]): 6.9
- Activity (Rattus norvegicus [9]): 18.9%
- Activity (Rattus norvegicus [10]): Non-toxic
- Activity (Rattus norvegicus [3]): Active
- Activity (Rattus norvegicus [11]): Dose-dependent effect
- Activity (Rattus norvegicus [12]): Dose-dependent effect
- Activity (Rattus norvegicus [13]): Non-toxic
- Activity (Rattus norvegicus [14]): 10.4 g
- Activity (Rattus norvegicus [15]): 5.8 pg/mg
- Activity (Rattus norvegicus [16]): 2.3 g
- Activity (Rattus norvegicus [4]): Active
- Activity (Rattus norvegicus [17]): Dose-dependent effect
- pKi [1]: 9.80
- Activity (Rattus norvegicus [18]): Dose-dependent effect
- Activity (Rattus norvegicus [19]): 16.5 g
- Activity (Rattus norvegicus [20]): Non-toxic
- Activity (Rattus norvegicus [21]): 10.1%
- Activity (Rattus norvegicus [22]): 23.8%
- Activity (Rattus norvegicus [23]): 4.3
- Activity (Rattus norvegicus [24]): 5.6
- Activity (Rattus norvegicus [25]): Non-toxic

Structure (SMILES): CCCCCC[C@H]([C@H](C)O)n1cnc2c(N)ncnc21 [(+)-EHNA]
- pKi [1]: 8.94
